{"source": "paper PMC4824005", "about": "(Nature structural & molecular biology, 2015)", "key": {"Grb2": {"system": "Grb2", "settings": "doubly phosphorylated (Tyr239 and Tyr240) Shc1; cited from earlier work"}, "Src": {"system": "Src", "assay": "HPLC and LC-MS/MS analysis of Src kinase reaction with Shc1 Y-Y peptide", "type": "biochemical", "settings": "5μM Src, 500μM Shc1 peptide, 1mM ATP", "in_short": "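Recombinant Src (5μM final) was reacted with 500μM unmodified Shc1 peptide and 1mM ATP. Timed aliquots were EDTA-quenched, then run on C18 reversed-phase HPLC (0–30% acetonitrile/0.1% TFA over 30 min, 1.0 ml/min, A220), with peaks assigned from standards. The peak was analysed by nanoflow LC/MS/MS on an Orbitrap with CID and database search (FDR <1.5%, manual check). Site occupancy was taken from spectral counts per pTyr site.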"}, "EGFR [1]": {"biological_target": "T1, EGFR (Homo sapiens, UniProt P00533)", "assay": "HPLC and LC-MS/MS analysis of EGFR kinase reaction with Shc1 Y-Y peptide", "type": "biochemical", "settings": "no pY-pY peptides detected in HPLC analysis of EGFR reaction (Fig. 2c)"}, "EGFR [2]": {"biological_target": "T1, EGFR", "assay": "EGFR steady-state kinetics with Shc1 peptides", "type": "biochemical", "settings": "peptide primed at Tyr240 vs unmodified peptide", "in_short": "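Recombinant EGFR kinase domain (residues 696–1022) at 100nM was incubated with Shc1 Tyr239-region peptides carrying added C-terminal lysines (0–12mM) in 50mM Tris pH 7.5, 10mM MgCl₂, 10mM MnCl₂, 2mM DTT with 2μCi γ-³²P-ATP/reaction, 30 min at 30°. Reactions were spotted on P81 paper, washed with 75mM H₃PO₄ and scintillation-counted. Initial rates (<5% substrate consumed) were fitted to Michaelis–Menten by nonlinear least squares; three experiments, each in triplicate.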"}, "[3]": {"system": "Shc1 phosphorylated at Tyr239 and Tyr240 in MCF10A cells", "assay": "Immunoblot of dual Shc1 phosphorylation in MCF10A cells", "type": "cell-based", "settings": "dasatinib 250 or 500nM pretreatment 1 hour, then 1ng/mL EGF 3 min", "in_short": "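MCF10A cells (STR-authenticated, mycoplasma-free) were kept in HuMEC medium and held 16 h in growth-factor-free medium before pretreatment with test compound and EGF stimulation. Cells were lysed in RIPA buffer containing protease and phosphatase inhibitors. Lysates were separated by SDS-PAGE, transferred to nitrocellulose and immunoblotted with phospho-Shc and total Shc antibodies.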"}}, "note": "Non-standard residues stand in square brackets, D forms with d. No end group written: not given here. *: point of attachment. Biotin = O=C1N[C@H]2[C@H](CS[C@H]2CCCCC(=O)*)N1; pY = N[C@@H](Cc1ccc(OP(=O)(O)O)cc1)C(=O)O; AHA = not defined here"}
{"compound": "doubly phosphorylated Shc1: Shc1 doubly phosphorylated at Tyr239 and Tyr240, literature ref 31 ({Biotin-AHA}-DHQ[pY][pY]NDFPGKE; reading uncertain)", "values": [{"measurement": "increase in affinity for Grb2 vs phosphorylation at Tyr239 alone", "setting": "Grb2", "result": 3, "unit": "fold"}]}
{"compound": "PDHQYYNDAKKK [Y-Y]", "values": [{"measurement": "product of Src phosphorylation by HPLC", "setting": "Src", "result": "mono-phosphorylated peptides were the predominant product"}]}
{"compound": "PDHQpYYNDAKKK [pY-Y]", "values": [{"measurement": "further phosphorylation by EGFR", "setting": "EGFR [1]", "result": "not a substrate for further phosphorylation by EGFR"}]}
{"compound": "PDHQYpYNDAKKK [Y-pY]", "values": [{"measurement": "decrease of Km by priming phosphorylation", "setting": "EGFR [2]", "result": "approximately 4 fold"}]}
{"compound": "Cc1nc(Nc2ncc(C(=O)Nc3c(C)cccc3Cl)s2)cc(N2CCN(CCO)CC2)n1", "note": "[dasatinib, reference compound]", "values": [{"measurement": "inhibition of EGF-induced dual phosphorylation of Shc1", "setting": "[3]", "result": "almost completely abolished"}]}
